Results on 17 molecules are retold here after ChEMBL document CHEMBL1828563, “Synthesis and biological evaluation of 3-(1H-imidazol- and triazol-1-yl)-2,2-dimethyl-3-[4-(naphthalen-2-ylamino)phenyl]propyl derivatives as small molecule inhibitors of retinoic acid 4-hydroxylase (CYP26)” (J Med Chem, 2011).

The source made the active and inactive calls. No cut-off for these calls is given here.

One series has as its target Cytochrome P450 2C9 (Homo sapiens, UniProt P11712). The experiment in a line: Inhibition of CYP2C9 in human liver microsomes. The series is classed as ADME, Microsome. A general note: Liver microsomes are a subcellular fraction often used to study metabolism.
Another series has as its target T1, CYP1A2 (Homo sapiens, UniProt P05177).
T1 sequence (P05177 whole entry): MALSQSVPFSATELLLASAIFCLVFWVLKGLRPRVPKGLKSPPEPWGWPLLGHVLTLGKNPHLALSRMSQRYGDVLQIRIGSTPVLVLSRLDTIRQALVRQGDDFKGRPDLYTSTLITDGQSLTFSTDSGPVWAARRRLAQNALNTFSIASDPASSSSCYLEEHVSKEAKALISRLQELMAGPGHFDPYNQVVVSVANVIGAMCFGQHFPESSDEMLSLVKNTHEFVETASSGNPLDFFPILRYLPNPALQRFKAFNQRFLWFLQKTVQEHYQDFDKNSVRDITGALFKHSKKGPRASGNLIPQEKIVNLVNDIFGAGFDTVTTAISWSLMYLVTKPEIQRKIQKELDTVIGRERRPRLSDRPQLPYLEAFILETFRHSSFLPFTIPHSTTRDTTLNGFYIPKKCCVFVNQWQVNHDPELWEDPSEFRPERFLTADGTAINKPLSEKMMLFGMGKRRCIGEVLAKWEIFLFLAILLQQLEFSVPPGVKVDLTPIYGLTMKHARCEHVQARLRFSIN
As to the kind of experiment: Inhibition of CYP1A2 in human liver microsomes at 0.4 uM. Type of series: ADME, Microsome.

For the next series, the target named is CYP3A4 (Homo sapiens, UniProt P08684). The experiment in a line: Inhibition of CYP3A4 in human liver microsomes at 0.4 uM. The series is classed as ADME, Microsome.
Sequence of CYP3A4 (P08684 whole entry): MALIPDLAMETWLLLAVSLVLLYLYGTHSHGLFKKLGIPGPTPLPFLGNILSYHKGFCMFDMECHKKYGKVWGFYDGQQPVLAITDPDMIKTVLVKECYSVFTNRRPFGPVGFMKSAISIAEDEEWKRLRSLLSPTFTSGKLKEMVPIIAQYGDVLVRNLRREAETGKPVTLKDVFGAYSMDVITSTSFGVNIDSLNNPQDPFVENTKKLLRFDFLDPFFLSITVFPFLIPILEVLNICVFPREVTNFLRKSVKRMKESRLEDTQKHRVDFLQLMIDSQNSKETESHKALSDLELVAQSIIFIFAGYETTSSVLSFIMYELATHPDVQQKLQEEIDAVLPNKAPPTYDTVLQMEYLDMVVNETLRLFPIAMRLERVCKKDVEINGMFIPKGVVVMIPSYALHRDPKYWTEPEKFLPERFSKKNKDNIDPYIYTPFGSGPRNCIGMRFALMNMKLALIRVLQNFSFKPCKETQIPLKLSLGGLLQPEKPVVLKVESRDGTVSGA
A further series addresses CYP2D6 (Homo sapiens, UniProt P10635). The experiment in a line: Inhibition of CYP2D6 in human liver microsomes at 0.4 uM. Type of series: ADME, Microsome.
The target in a further series is CYP2C19 (Homo sapiens, UniProt P33261). The experiment in a line: Inhibition of CYP2C19 in human liver microsomes at 0.4 uM. Type of series: ADME, Microsome.
Sequence of CYP2C19 (P33261 whole entry): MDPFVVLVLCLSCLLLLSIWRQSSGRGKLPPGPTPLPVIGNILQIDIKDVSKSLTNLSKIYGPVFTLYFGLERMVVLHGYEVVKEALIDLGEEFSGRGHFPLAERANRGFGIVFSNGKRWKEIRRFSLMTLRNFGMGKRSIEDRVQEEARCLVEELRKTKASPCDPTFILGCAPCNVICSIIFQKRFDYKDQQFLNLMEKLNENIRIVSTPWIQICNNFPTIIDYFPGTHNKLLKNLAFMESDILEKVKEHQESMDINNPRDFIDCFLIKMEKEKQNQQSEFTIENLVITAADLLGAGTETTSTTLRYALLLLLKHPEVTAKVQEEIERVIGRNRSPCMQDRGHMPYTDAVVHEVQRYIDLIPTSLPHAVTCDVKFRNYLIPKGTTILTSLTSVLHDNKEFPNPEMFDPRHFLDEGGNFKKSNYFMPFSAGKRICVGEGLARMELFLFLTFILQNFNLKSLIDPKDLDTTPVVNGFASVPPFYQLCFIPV
The next series concerns the target CYP2C9 (Homo sapiens, UniProt P11712). As to the kind of experiment: Inhibition of CYP2C9 in human liver microsomes at 0.4 uM. The series is classed as ADME, Microsome.
The target in series [1] is T2, Cytochrome P450 26A1 (Homo sapiens, UniProt O43174).
T2 sequence (O43174 whole entry): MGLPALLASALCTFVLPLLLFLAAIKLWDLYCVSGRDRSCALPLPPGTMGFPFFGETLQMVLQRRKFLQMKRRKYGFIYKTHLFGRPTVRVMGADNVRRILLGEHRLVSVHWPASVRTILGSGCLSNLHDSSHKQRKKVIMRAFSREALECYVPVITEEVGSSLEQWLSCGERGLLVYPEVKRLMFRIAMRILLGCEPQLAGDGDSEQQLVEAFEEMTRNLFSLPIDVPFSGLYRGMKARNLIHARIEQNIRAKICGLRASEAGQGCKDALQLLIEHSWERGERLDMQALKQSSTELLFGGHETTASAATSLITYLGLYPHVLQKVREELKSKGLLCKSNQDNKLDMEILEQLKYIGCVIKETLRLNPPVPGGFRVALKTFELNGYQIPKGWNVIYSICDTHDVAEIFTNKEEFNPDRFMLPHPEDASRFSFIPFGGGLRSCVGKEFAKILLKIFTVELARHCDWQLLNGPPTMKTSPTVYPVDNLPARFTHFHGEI
The experiment in a line: Inhibition of human CYP26A1 assessed using [11,12-3H]ATRA as substrate by scintillation counting. The gist of the method: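 CYP26 source: microsomes from MCF-7 cells pretreated 24 h with ATRA to induce CYP26, isolated by differential centrifugation. 50 μg microsomal protein in 50 mM Tris pH 7.4, 150 mM KCl, 10 mM MgCl₂, 0.02% BSA, 2 mM NADPH, 10 nM ATRA plus 0.1 μCi ³H-ATRA. Inhibitor 1–1000 nM, 1 h at 37 °C. Acetonitrile quench, retinoids resolved on C18 HPLC.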

Series [2] deals with T2, Cytochrome P450 26A1. As to the kind of experiment: Inhibition of CYP26 in human MCF-7 cell microsomes.
The subject of another series is SH-SY5Y. As to the kind of experiment: Increase in CYP26A1 mRNA expression in human SH-SY5Y cells at 1 uM after 72 hrs by RT-PCR analysis in the presence of 0.1 uM all-trans-retinoic acid. Type of series: functional. Summed up:
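SH-SY5Y cells grown in RPMI 1640 with 10% FCS and 2 mM L-glutamine. Treated 72 h with 0.1 μM ATRA plus inhibitor at 1 μM; inhibitors in ethanol diluted in medium. Total RNA reverse transcribed for TaqMan real-time PCR of CYP26A1, normalized to β-actin. Fold increase relative to cells given […]; mean ± SD, n = 6.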

The next series deals with Cytochrome P450 3A4 (Homo sapiens, UniProt P08684). As to the kind of experiment: Inhibition of CYP3A4 in human liver microsomes. The series is classed as ADME, Microsome.
Sequence of Cytochrome P450 3A4 (P08684 whole entry): as the sequence (P08684 whole entry) above
In a further series the target is Cytochrome P450 2D6 (Homo sapiens, UniProt P10635). As to the kind of experiment: Inhibition of CYP2D6 in human liver microsomes. The series is classed as ADME, Microsome.
Sequence of Cytochrome P450 2D6 (P10635 whole entry): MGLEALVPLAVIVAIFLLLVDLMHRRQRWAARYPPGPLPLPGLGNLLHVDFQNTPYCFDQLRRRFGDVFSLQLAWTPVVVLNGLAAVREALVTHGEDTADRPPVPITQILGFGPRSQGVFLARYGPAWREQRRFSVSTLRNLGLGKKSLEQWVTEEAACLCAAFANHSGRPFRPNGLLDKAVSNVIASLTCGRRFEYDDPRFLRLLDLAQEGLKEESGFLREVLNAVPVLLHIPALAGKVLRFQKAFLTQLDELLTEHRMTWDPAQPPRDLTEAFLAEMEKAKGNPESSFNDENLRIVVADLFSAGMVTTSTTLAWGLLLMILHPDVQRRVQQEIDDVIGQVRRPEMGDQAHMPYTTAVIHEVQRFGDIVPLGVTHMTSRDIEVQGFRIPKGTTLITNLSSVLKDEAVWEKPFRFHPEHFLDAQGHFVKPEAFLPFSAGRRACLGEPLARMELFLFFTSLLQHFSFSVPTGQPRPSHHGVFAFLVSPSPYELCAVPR
Another series addresses T3, Cytochrome P450 1A2 (Homo sapiens, UniProt P05177).
T3 sequence (P05177 whole entry): T1 sequence (P05177 whole entry)
The experiment in a line: Inhibition of CYP1A2 in human liver microsomes. The series is classed as ADME, Microsome.

Series [3] in a line: Half-life in human liver microsomes. Type of series: ADME, Microsome.
For the next series, the target named is Cytochrome P450 2C19 (Homo sapiens, UniProt P33261). As to the kind of experiment: Inhibition of CYP2C19 in human liver microsomes. The series is classed as ADME, Microsome.
Sequence of Cytochrome P450 2C19 (P33261 whole entry): as the sequence (P33261 whole entry) above

Sequence of Cytochrome P450 2C9 (P11712 whole entry): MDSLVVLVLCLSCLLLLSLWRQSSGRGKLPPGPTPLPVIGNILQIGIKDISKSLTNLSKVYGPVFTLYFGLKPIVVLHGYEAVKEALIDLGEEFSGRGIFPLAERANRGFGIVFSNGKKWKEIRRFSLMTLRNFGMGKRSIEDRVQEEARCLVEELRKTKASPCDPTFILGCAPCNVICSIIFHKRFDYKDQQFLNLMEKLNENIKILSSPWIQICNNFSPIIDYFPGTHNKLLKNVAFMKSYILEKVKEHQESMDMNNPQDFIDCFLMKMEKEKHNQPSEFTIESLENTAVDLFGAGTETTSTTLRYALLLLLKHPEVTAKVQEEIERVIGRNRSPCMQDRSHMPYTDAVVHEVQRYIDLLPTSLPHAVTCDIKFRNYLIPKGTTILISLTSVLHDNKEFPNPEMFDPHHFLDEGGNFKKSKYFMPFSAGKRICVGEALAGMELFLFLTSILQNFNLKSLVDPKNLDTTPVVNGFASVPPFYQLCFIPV
Sequence of CYP2C9 (P11712 whole entry): as above
Sequence of CYP2D6 (P10635 whole entry): as the sequence (P10635 whole entry) above

The term IC50 denotes the concentration at which inhibition is half-maximal. Turning to `C[C@H]([C@@H](c1ccc(Nc2nc3ccccc3s2)cc1)n1ccnc1)N(C)C`, the IC50 against Cytochrome P450 2C9 was determined as 11000 nM.
What is called inhibition is the drop in the measured response relative to a control, in per cent. Turning to `CN(C)C(=O)C(C)(C)C(c1ccc(Nc2ccc3ccccc3c2)cc1)n1ccnc1` (stereo unspecified), the inhibition at 0.4 µM turned out to be 11% on CYP1A2; 95% at CYP3A4; 29% against CYP2D6; 21% at CYP2C19; 52% against CYP2C9. At Cytochrome P450 26A1 [1], this molecule came in with an IC50 of 75 nM.
What is called half-life is the time in which the quantity being followed falls by half. In the case of `COC(=O)C(C)(C)C(c1ccc(Nc2ccc3ccccc3c2)cc1)n1cncn1` (stereo unspecified), the inhibition at 0.4 µM was 10% against CYP1A2; 22% against CYP3A4; -2% at CYP2D6; 16% against CYP2C19; 38% at CYP2C9. Further, the IC50 came to 0.3 nM on Cytochrome P450 26A1 [2]; 330 nM at Cytochrome P450 3A4; 1800 nM against Cytochrome P450 2D6; 10900 nM against Cytochrome P450 1A2; 0.35 nM at Cytochrome P450 26A1 [1]; 21400 nM against Cytochrome P450 2C9. This molecule returned an IC50 at Cytochrome P450 2C19 of 3140 nM. In addition, the “fold change (FC)” value in the series on SH-SY5Y came to 5.2. This molecule also registered a half-life in series [3] of 3.73 h.
Consider `COC(=O)C(C)(C)C(c1ccc(Nc2ccc3ccccc3c2)cc1)n1ccnc1` (stereo unspecified), for which, in the series with SH-SY5Y, the result was Active. This molecule registered a half-life in series [3] of 5.02 h. Moreover, half-maximal inhibition at Cytochrome P450 2C9 (IC50) was put at 8000 nM.
Consider `CNC(=O)C(C)(C)C(c1ccc(Nc2ccc3ccccc3c2)cc1)n1cncn1` (stereo unspecified), for which the IC50 at Cytochrome P450 26A1 [1] worked out at 350 nM.
On the same count and under the same terms, next, `CC(C)OC(=O)C(C)(C)C(c1ccc(Nc2ccc3ccccc3c2)cc1)n1ccnc1` (stereo unspecified): 290 nM.
As to `COc1ccc2cc(Nc3ccc(C(n4ccnc4)C(C)(C)CO)cc3)ccc2c1` (stereo unspecified), the “fold change (FC)” value in the series with SH-SY5Y is 3.7. At Cytochrome P450 26A1 [1], the IC50 was determined as 40 nM.
On Cytochrome P450 26A1 [1], `CC(C)(C(=O)O)C(c1ccc(Nc2ccc3ccccc3c2)cc1)n1cncn1` (stereo unspecified) yielded an IC50 above 1000 nM.
As to `CCOC(=O)C(C)(C)C(c1ccc(Nc2ccc3ccccc3c2)cc1)n1ccnc1` (stereo unspecified), the inhibition at 0.4 µM was 20% against CYP1A2; 61% against CYP3A4; 15% against CYP2D6; 30% on CYP2C19; 43% against CYP2C9. The “fold change (FC)” value with SH-SY5Y was 5.8. On Cytochrome P450 26A1 [1], this molecule yielded an IC50 of 0.35 nM.
Take `CNC(=O)C(C)(C)C(c1ccc(Nc2ccc3ccccc3c2)cc1)n1ccnc1` (stereo unspecified): the inhibition at 0.4 µM was 15% against CYP1A2; 86% on CYP3A4; 13% at CYP2D6; 14% against CYP2C19; 45% at CYP2C9. Also, the result in the series on SH-SY5Y was Active. The IC50 at Cytochrome P450 26A1 [1] was 12 nM.
With `CC(C)(C(N)=O)C(c1ccc(Nc2ccc3ccccc3c2)cc1)n1ccnc1` (stereo unspecified), the “fold change (FC)” value with SH-SY5Y is 4.1. At Cytochrome P450 26A1 [1], this molecule came in with a concentration for half-maximal inhibition (IC50) of 50 nM.
As for `CCCCCOC(=O)C(C)(C)C(c1ccc(Nc2ccc3ccccc3c2)cc1)n1ccnc1` (stereo unspecified), on Cytochrome P450 26A1 [1], the IC50 came out at 140 nM. This counts as sub-micromolar.
On the same count and under the same terms, next, `CC(C)NC(=O)C(C)(C)C(c1ccc(Nc2ccc3ccccc3c2)cc1)n1ccnc1` (stereo unspecified): 120 nM.
Still for that read-out and setting: next, `CC(C)(C(=O)O)C(c1ccc(Nc2ccc3ccccc3c2)cc1)n1ccnc1` (stereo unspecified): 300 nM; `CCCCOC(=O)C(C)(C)C(c1ccc(Nc2ccc3ccccc3c2)cc1)n1ccnc1` (stereo unspecified): 200 nM; `CC(C)(C(=O)OCc1ccccc1)C(c1ccc(Nc2ccc3ccccc3c2)cc1)n1ccnc1` (stereo unspecified): 400 nM.
`c1ccc(C(c2ccc(Nc3ccc4ccccc4c3)cc2)n2ccnc2)cc1` (stereo unspecified): at Cytochrome P450 26A1 [1], half-maximal inhibition (IC50) required 500 nM.
